This series is described as follows: Cytotoxicity assay on MRC-5 fibroblasts. It counts as cell-based. Conditions: human, MRC-5SV2 cells. The essentials: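 MRC-5SV2 cells grown in MEM with L-glutamine, NaHCO3 and 5% hiFBS, seeded at 15,000 cells/well. Four-fold dilutions of test compound were added, with a highest in-test concentration of 64 μM. Cells were exposed for 72 h at 37 °C and 5% CO2, then incubated with resazurin for 4 h and read by fluorescence. CC50 was calculated from ≥2 independent experiments in duplicate.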

The CC50 is the concentration at which the toxic effect on the cells reaches its halfway point. Lower therefore signals harm at low concentration.

The compound `CC[n+]1c(-c2ccccc2)c2cc(N/N=N/c3cccc(C(=N)N)c3)ccc2c2ccc(N)cc21` [isometamidium] displayed a CC50 at 72 h of 22.7 µM.

Values taken from publication PMC9111543 (International Journal for Parasitology: Drugs and Drug …, 2022).
